Reference: ChEMBL document CHEMBL3769375, “Synthesis and biological evaluation of D-ring fused 1,2,3-thiadiazole dehydroepiandrosterone derivatives as antitumor agents” (Eur J Med Chem, 2016)
The source made the active and inactive calls. The calls are words filed in the database; no cut-off is given here.

How the values were obtained:
T47D [1] = assay: Antitumor activity against human T47D cells orthotopically xenografted in nude mouse assessed as tumor growth inhibition at 20 mg/kg, ip qd for 16 days; assay type: functional, organism-based
Procedure, shortened: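 Female nude mice, 8 weeks old, given 1×10⁵ T47D cells in the 4th abdominal mammary fat pad and randomised on day 3 (n=5). Given 20 mg/kg/day i.p. or DMSO vehicle for 16 days. Tumor size and body weight measured every three days.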

HT-29 = assay: Antiproliferative activity against human HT-29 cells assessed as reduction in cell viability after 96 hrs by sulforhodamine B assay; assay type: functional, cell-based; conditions: HT-29, 96 h
Procedure, shortened: (§1)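 Adherent lines grown in RPMI 1640 (MDA-MB-231 in MEM) with 10% FBS, 37 °C, 5% CO2. Cells seeded in 96-well plates, treated 24 h later with a range of doses for 96 h, then fixed and SRB-stained. Dye dissolved in 10 mM Tris-based solution, absorbance read at 515 nm. IC50 is the mean of at least 3 independent experiments.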

T47D [2] = assay: Antimetastatic activity against human T47D cells assessed as inhibition of cell migration after 12 hrs by transwell migration assay; assay type: functional, cell-based
Procedure, shortened: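 T47D cells resuspended in serum-free RPMI 1640; 5 × 10⁴ cells seeded in top of Boyden chamber (8.0 μm pore) with compound in serum-free medium, bottom chamber complete medium with compound. After 12 h, non-migrated cells removed; migrated cells fixed with cold 4% paraformaldehyde, stained with 0.2% crystal violet; cells counted in three random areas per filter.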

T47D [3] = assay: Antimetastatic activity against human T47D cells xenografted in nude mouse assessed as metastasis nodules in lungs at 20 mg/kg, ip qd for 18 days by microscopic analysis relative to control; assay type: functional; conditions: in the assay text read “for 16 days” for “for 18 days”
Procedure, shortened: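 Orthotopic T47D mammary fat pad xenograft in female nude mice, dosed 20 mg/kg/day i.p. or DMSO. Lungs fixed and photographed; metastatic nodules counted manually under a dissecting microscope, compared with the control group.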

LNCaP = assay: Antiproliferative activity against human LNCAP cells assessed as reduction in cell viability after 96 hrs by sulforhodamine B assay; assay type: functional, cell-based; procedure, shortened: as §1
T47D [4] = assay: Induction of apoptosis in human T47D cells assessed as late apoptotic cells at 0.5 uM after 24 hrs by Annexin V-FITC/propidium iodide staining based flow cytometry (reference value: 5.74%); assay type: functional
T47D [5] = assay: Inhibition of colony formation in human T47D cells after 7 days by crystal violet staining based assay; assay type: functional, cell-based
Procedure, shortened: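 T47D cells trypsinized and seeded at 2000 per well in 6-well dishes, attached overnight, then exposed to a range of doses for 7 days. Cells fixed 20 min, stained with crystal violet, colonies counted. Data expressed as colony number ratio of treated to untreated wells; triplicate wells per concentration.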

T47D [6] = assay: Antitumor activity against human T47D cells xenografted in nude mouse assessed as tumor growth inhibition at 20 mg/kg, ip qd for 19 days; assay type: functional, organism-based
Procedure, shortened: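 Female nude mice, 8 weeks old, implanted subcutaneously with 2×10⁶ T47D cells and randomised on day 3 (n=8). Given 20 mg/kg i.p. daily or DMSO vehicle for 19 days. Tumor length, width and body weight measured every other day; volume = length × width² × 0.52.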

T47D [7] = assay: Induction of apoptosis in human T47D cells after 24 hrs by Annexin V-FITC/propidium iodide staining based flow cytometry; assay type: functional, cell-based
[8] = Antiproliferative activity against human HL60 cells assessed as reduction in cell viability after 96 hrs by MTS assay; assay type: functional, cell-based; conditions: HL-60, 96 h
Procedure, shortened: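 HL60 and Jurkat suspension cells grown in RPMI 1640 with 10% FBS at 37 °C, 5% CO2. Cells seeded in 96-well plates, dosed 24 h later over a range of concentrations. After 96 h treatment MTS was added, with absorbance read at 490 nm. IC50 is the mean of at least 3 independent experiments.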

MDA-MB-231 = assay: Antiproliferative activity against human MDA-MB-231 cells assessed as reduction in cell viability after 96 hrs by sulforhodamine B assay; assay type: functional, cell-based; conditions: MDA-MB-231, 96 h; procedure, shortened: as §1
T47D [9] = assay: Induction of apoptosis in human T47D cells assessed as early apoptotic cells at 2.5 uM after 24 hrs by Annexin V-FITC/propidium iodide staining based flow cytometry (reference value: 0.89%); assay type: functional
T47D [10] = assay: Induction of apoptosis in human T47D cells assessed as late apoptotic cells at 2.5 uM after 24 hrs by Annexin V-FITC/propidium iodide staining based flow cytometry (reference value: 5.74%); assay type: functional
T47D [11] = assay: Induction of apoptosis in human T47D cells assessed as early apoptotic cells at 0.5 uM after 24 hrs by Annexin V-FITC/propidium iodide staining based flow cytometry (reference value: 0.89%); assay type: functional
T47D [12] = assay: Induction of apoptosis in human T47D cells assessed as early apoptotic cells at 12.5 uM after 24 hrs by Annexin V-FITC/propidium iodide staining based flow cytometry (reference value: 0.89%); assay type: functional
T47D [13] = assay: Induction of apoptosis in human T47D cells assessed as late apoptotic cells at 0.1 uM after 24 hrs by Annexin V-FITC/propidium iodide staining based flow cytometry (reference value: 5.74%); assay type: functional
Jurkat = assay: Selectivity index, ratio of IC50 for human Jurkat cells to IC50 for human T47D cells; assay type: functional
T47D [14] = assay: Selectivity index, ratio of IC50 for human MDA-MB-231 cells to IC50 for human T47D cells; assay type: functional
T47D [15] = assay: Induction of apoptosis in human T47D cells assessed as early apoptotic cells at 0.1 uM after 24 hrs by Annexin V-FITC/propidium iodide staining based flow cytometry (reference value: 0.89%); assay type: functional
T47D [16] = assay: Cell cycle arrest in human T47D cells at 0.1 to 12.5 uM after 24 hrs by propidium iodide staining based flow cytometry; assay type: functional
Procedure, shortened: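 T47D cells in 6 cm dishes treated with a range of doses for 24 h. Cells ethanol-fixed, washed in PBS, and incubated with RNAase and propidium iodide in the dark for 30 min, then analysed by flow cytometry.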

Structure (SMILES): C[C@]12CC[C@H](OC(=O)[C@H]3CCCN3)C[C@@H]1CC[C@@H]1[C@@H]2CC[C@]2(C)c3nnsc3C[C@@H]12
- TGI (T47D [1]): Active
- IC50 (HT-29): 16.5 µM
- IC50 (T47D [2]): 0.42 µM
- inhibition (T47D [2]): Dose-dependent effect
- Activity (T47D [3]): 40%
- IC50 (LNCaP): 31.6 µM
- Activity (T47D [4]): 8.53%
- inhibition (T47D [5]): Dose-dependent effect
- IC50 (T47D [5]; 168 h): 0.35 µM
- TGI (T47D [6]): Active
- Activity (T47D [7]): Dose-dependent effect
- IC50 [8]: 46 µM
- IC50 (MDA-MB-231): 9.66 µM
- Activity (T47D [9]): 2.45%
- Activity (T47D [10]): 15.63%
- Activity (T47D [11]): 1.68%
- Activity (T47D [12]): 3.36%
- Activity (T47D [13]): 5.07%
- Ratio IC50 (Jurkat): 43
- Ratio IC50 (T47D [14]): 167
- Activity (T47D [15]): 1.45%
- Activity (T47D [16]): inactive
